From ChEMBL document CHEMBL4251683, “Improved Dose-Response Relationship of (+)-Discodermolide-Taxol Hybrid Congeners” (2018)
Active and inactive are the calls of the source.

Experiments:
Hs-578T [1] = experiment: Induction of senescence in human Hs578T cells assessed as increase in cell population with high forward scatter at 100 nM after 10 days by DAPI staining based flow cytometry; type: functional
Procedure, shortened: (§1)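 HS578T treated with 100 nM doxorubicin for 10 days, then stained with DAPI for live-cell flow cytometry. Forward scatter (volume) and side scatter (granularity) recorded. Dead cells were DAPI+; senescent cells were high FSC and SSC with low DAPI uptake; mitotic catastrophe was FSC increase only.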

Hs-578T [2] = experiment: Induction of senescence in human Hs578T cells assessed as increase in dead cells at 100 nM after 10 days by DAPI staining based flow cytometry; type: functional, cell-based; procedure, shortened: as §1
Hs-578T [3] = experiment: Induction of senescence in human Hs578T cells assessed as increase in IL-6 mRNA expression level at 100 nM after 10 days by qRT-PCR analysis; type: functional, cell-based
Procedure, shortened: (§2)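 HS578T exposed to 100 nM doxorubicin for 10 days, then sorted for SSC+ DAPI− cells. Sorted and unsorted populations assayed by qRT-PCR for SASP transcripts. Expression was normalised to cyclophilin B, and groups compared by unpaired t test.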

Hs-578T [4] = experiment: Induction of mitotic catastrophe in human Hs578T cells assessed as increase in cell population with high forward scatter at 100 nM after 10 days by DAPI staining based flow cytometry; type: functional; procedure, shortened: as §1
Hs-578T [5] = experiment: Induction of senescence in human Hs578T cells assessed as increase in CXCL1 mRNA expression level at 100 nM after 10 days by qRT-PCR analysis; type: functional, cell-based; procedure, shortened: as §2
Hs-578T [6] = experiment: Induction of senescence in human Hs578T cells assessed as increase in IL-8 mRNA expression level at 100 nM after 10 days by qRT-PCR analysis; type: functional, cell-based; procedure, shortened: as §2
Hs-578T [7] = experiment: Induction of senescence in human Hs578T cells assessed as increase in cell population with high side scatter at 100 nM after 10 days by DAPI staining based flow cytometry; type: functional; procedure, shortened: as §1

Measured: Activity

COc1cccc2c1C(=O)c1c(O)c3c(c(O)c1C2=O)C[C@@](O)(C(=O)CO)C[C@@H]3O[C@H]1C[C@H](N)[C@H](O)[C@H](C)O1
active: all assays above
